# Molecular target: Translocator protein (Rattus norvegicus) (UniProt P16257)
# Assay: Tissue (blood) concentration of radioactivity at 30 min post-injection into Albino male CD rats after pretreatment with cold PK 11195.
# Assay type: functional, tissue-based
# Conditions: not given
# In short: (§1)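 Separate groups of five rats received tail-vein PK 11195 (1.4-1.6 mg; 5 mg/kg) in 30 µL DMSO:EtOH 1:1, or vehicle alone, immediately before iv radioligand (90-170 µCi in saline, 0.9-1 Ci/µmol). Rats were decapitated at 30 min and tissues gamma-counted; values are %I.D./g.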
# Translocator protein (Rattus norvegicus), sequence (P16257 whole entry, looked up): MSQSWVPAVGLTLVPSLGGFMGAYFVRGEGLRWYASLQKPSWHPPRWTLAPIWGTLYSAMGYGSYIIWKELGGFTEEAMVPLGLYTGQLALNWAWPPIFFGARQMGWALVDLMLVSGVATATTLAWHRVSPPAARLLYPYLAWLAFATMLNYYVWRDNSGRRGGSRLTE
row,Structure (SMILES),I.D./g [%]
1,CCC(C)N(C)C(=O)c1nc2ccccc2c(-c2ccccc2F)c1C (stereo not given),> 0.04

# Species on record: Rattus norvegicus
# Assay: Tissue (cortex) concentration of radioactivity at 30 min post-injection into Albino male CD rats with vehicle.
# Assay type: ADME, organism-based
# Conditions: in vivo, 0.5 h
# In short: as §1
row,Structure (SMILES),I.D./g [%]
1,CCC(C)N(C)C(=O)c1nc2ccccc2c(-c2ccccc2F)c1C (stereo not given),0.05

# Species on record: Rattus norvegicus
# Assay: Tissue (liver) concentration of radioactivity at 30 min post-injection into Albino male CD rats with vehicle.
# Assay type: ADME, organism-based
# Conditions: in vivo, 0.5 h
# In short: as §1
row,Structure (SMILES),I.D./g [%]
1,CCC(C)N(C)C(=O)c1nc2ccccc2c(-c2ccccc2F)c1C (stereo not given),0.35

# Molecular target: Translocator protein (Rattus norvegicus) (UniProt P16257)
# Assay: Tissue (lung) concentration of radioactivity at 30 min post-injection into Albino male CD rats after pretreatment with cold PK 11195.
# Assay type: functional
# Conditions: not given
# In short: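 Blocking study in male albino CD rats, five per group. Immediately before the 11C radioligand (in saline, i.v. tail vein), rats received 30 µL tail-vein PK 11195 (5 mg/kg; 1.4-1.6 mg) in DMSO:EtOH 1:1, or vehicle. Rats were decapitated at 30 min. Tissues were dissected, washed, gamma-counted and weighed as in the biodistribution study. Results are %I.D./g.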
row,Structure (SMILES),I.D./g [%]
1,CCC(C)N(C)C(=O)c1nc2ccccc2c(-c2ccccc2F)c1C (stereo not given),< 0.12

# Species on record: Rattus norvegicus
# Assay: Tissue (cerebellum) distribution in Albino male CD rats after 5 minutes expressed as percent of injected dose per gram of organ.
# Assay type: ADME, organism-based
# Conditions: in vivo
# In short: (§2)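 Radioligand given in saline into tail vein of male albino CD rats (225-250 g); 100-200 µCi per animal, 1-2 Ci/µmol at injection depending on radioligand. Three rats per time point were decapitated under light ether anaesthesia. Blood, plasma, brain regions and washed organs were weighed and gamma-counted. Uptake is %I.D./g tissue, mean ± SD.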
row,Structure (SMILES),I.D./g [%]
1,CCC(C)N(C)C(=O)c1nc2ccccc2c(-c2ccccc2F)c1C (stereo not given),0.1

# Species on record: Rattus norvegicus
# Assay: Tissue (intestine) distribution in Albino male CD rats after 5 minutes expressed as percent of injected dose per gram of organ.
# Assay type: ADME, organism-based
# Conditions: in vivo
# In short: as §2
row,Structure (SMILES),I.D./g [%]
1,CCC(C)N(C)C(=O)c1nc2ccccc2c(-c2ccccc2F)c1C (stereo not given),0.18

# Species on record: Rattus norvegicus
# Assay: Tissue (pituitary) distribution in Albino male CD rats after 30 minutes expressed as percent of injected dose per gram of organ.
# Assay type: ADME, organism-based, Pituitary gland
# Conditions: in vivo, 0.5 h
# In short: (§3)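 Male albino CD rats (225-250 g) received the 11C-labelled radioligand in saline by tail-vein injection. Three rats per time point were decapitated under light ether anaesthesia at 5, 15, 30, 60 or 90 min. Blood was collected heparinized and plasma separated by centrifugation. The pituitary was dissected from the brain. Lung, liver (three-lobe pieces) and right deltoid muscle were sampled, washed in cold saline, gamma-counted and weighed. Results are %I.D./g.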
row,Structure (SMILES),I.D./g [%]
1,CCC(C)N(C)C(=O)c1nc2ccccc2c(-c2ccccc2F)c1C (stereo not given),0.12

# Species on record: Rattus norvegicus
# Assay: Tissue (blood) distribution in Albino male CD rats after 90 minutes expressed as percent of injected dose per gram of organ.
# Assay type: ADME, organism-based
# Conditions: in vivo, 1.5 h
# In short: as §2
row,Structure (SMILES),I.D./g [%]
1,CCC(C)N(C)C(=O)c1nc2ccccc2c(-c2ccccc2F)c1C (stereo not given),0.05

# Species on record: Rattus norvegicus
# Assay: Tissue (plasma) distribution in Albino male CD rats after 30 minutes expressed as percent of injected dose per gram of organ.
# Assay type: ADME, organism-based
# Conditions: in vivo, 0.5 h
# In short: as §3
row,Structure (SMILES),I.D./g [%]
1,CCC(C)N(C)C(=O)c1nc2ccccc2c(-c2ccccc2F)c1C (stereo not given),0.06

# Species on record: Rattus norvegicus
# Assay: Tissue (adrenal gland) distribution in Albino male CD rats after 15 minutes expressed as percent of injected dose per gram of organ.
# Assay type: ADME, organism-based
# Conditions: in vivo, 0.25 h
# In short: as §2
row,Structure (SMILES),I.D./g [%]
1,CCC(C)N(C)C(=O)c1nc2ccccc2c(-c2ccccc2F)c1C (stereo not given),2.53

# Species on record: Rattus norvegicus
# Assay: Tissue (heart) distribution in Albino male CD rats after 15 minutes expressed as percent of injected dose per gram of organ.
# Assay type: ADME, organism-based
# Conditions: in vivo, 0.25 h
# In short: as §2
row,Structure (SMILES),I.D./g [%]
1,CCC(C)N(C)C(=O)c1nc2ccccc2c(-c2ccccc2F)c1C (stereo not given),0.86

# Species on record: Rattus norvegicus
# Assay: Tissue (pituitary) distribution in Albino male CD rats after 5 minutes expressed as percent of injected dose per gram of organ.
# Assay type: ADME, organism-based, Pituitary gland
# Conditions: in vivo
# In short: as §3
row,Structure (SMILES),I.D./g [%]
1,CCC(C)N(C)C(=O)c1nc2ccccc2c(-c2ccccc2F)c1C (stereo not given),0.16

# Species on record: Rattus norvegicus
# Assay: Tissue (plasma) distribution in Albino male CD rats after 5 minutes expressed as percent of injected dose per gram of organ.
# Assay type: ADME, organism-based
# Conditions: in vivo
# In short: as §3
row,Structure (SMILES),I.D./g [%]
1,CCC(C)N(C)C(=O)c1nc2ccccc2c(-c2ccccc2F)c1C (stereo not given),0.11

# Molecular target: Translocator protein (Rattus norvegicus) (UniProt P16257)
# Assay: Tissue (liver) concentration of radioactivity at 30 min post-injection into Albino male CD rats after pretreatment with cold PK 11195.
# Assay type: functional, tissue-based
# Conditions: not given
# In short: as §1
row,Structure (SMILES),I.D./g [%]
1,CCC(C)N(C)C(=O)c1nc2ccccc2c(-c2ccccc2F)c1C (stereo not given),< 0.45

# Species on record: Rattus norvegicus
# Assay: Tissue (adrenal gland) distribution in Albino male CD rats after 90 minutes expressed as percent of injected dose per gram of organ.
# Assay type: ADME, organism-based
# Conditions: in vivo, 1.5 h
# In short: as §2
row,Structure (SMILES),I.D./g [%]
1,CCC(C)N(C)C(=O)c1nc2ccccc2c(-c2ccccc2F)c1C (stereo not given),2.22

# Species on record: Rattus norvegicus
# Assay: Tissue (muscle) distribution in Albino male CD rats after 60 minutes expressed as percent of injected dose per gram of organ.
# Assay type: ADME, organism-based
# Conditions: in vivo, 1 h
# In short: as §3
row,Structure (SMILES),I.D./g [%]
1,CCC(C)N(C)C(=O)c1nc2ccccc2c(-c2ccccc2F)c1C (stereo not given),0.07

# Species on record: Rattus norvegicus
# Assay: Tissue (pituitary) distribution in Albino male CD rats after 15 minutes expressed as percent of injected dose per gram of organ.
# Assay type: ADME, organism-based, Pituitary gland
# Conditions: in vivo, 0.25 h
# In short: as §3
row,Structure (SMILES),I.D./g [%]
1,CCC(C)N(C)C(=O)c1nc2ccccc2c(-c2ccccc2F)c1C (stereo not given),0.27

# Species on record: Rattus norvegicus
# Assay: Tissue (plasma) distribution in Albino male CD rats after 90 minutes expressed as percent of injected dose per gram of organ.
# Assay type: ADME, organism-based
# Conditions: in vivo, 1.5 h
# In short: as §3
row,Structure (SMILES),I.D./g [%]
1,CCC(C)N(C)C(=O)c1nc2ccccc2c(-c2ccccc2F)c1C (stereo not given),0.04

# Species on record: Rattus norvegicus
# Assay: Tissue (intestine) distribution in Albino male CD rats after 30 minutes expressed as percent of injected dose per gram of organ.
# Assay type: ADME, organism-based
# Conditions: in vivo, 0.5 h
# In short: as §2
row,Structure (SMILES),I.D./g [%]
1,CCC(C)N(C)C(=O)c1nc2ccccc2c(-c2ccccc2F)c1C (stereo not given),0.31

# Species on record: Rattus norvegicus
# Assay: Tissue (spleen) distribution in Albino male CD rats after 60 minutes expressed as percent of injected dose per gram of organ.
# Assay type: ADME, organism-based
# Conditions: in vivo, 1 h
row,Structure (SMILES),I.D./g [%]
1,CCC(C)N(C)C(=O)c1nc2ccccc2c(-c2ccccc2F)c1C (stereo not given),0.65
